# Results taken from article PMC10888821 (bioRxiv, 2024).
# The star is where a group is joined. K(dnp) = lysine 2,4-dinitrophenyl (Nε-2,4-dinitrophenyl-lysine); Mca = COc1ccc2c(CC(=O)*)cc(=O)oc2c1
# Key:
# Sm20S β1 [1] = experiment: Substrate hydrolysis by purified Sm20S, β1 substrates; assay type: biochemical, Schistosoma mansoni; details: between 16 and 250 μM substrate
# [2] = system: 20S proteasome β5 subunit of three Schistosoma species; experiment: Proteasome inhibition in three Schistosoma species, β5 substrate; assay type: biochemical, S. mansoni, S. haematobium, S. japonicum
# Summary of the method: (§1)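 Extracts of S. haematobium (0.625 μg/μL), S. japonicum and S. mansoni (1.25 μg/μL each) were enriched by ammonium sulfate precipitation. Proteasome amount was normalized by labelling with 2 μM Me4BodipyFL-Ahx3Leu3VS (37°C, 3 h) and in-gel fluorescence. Extracts were preincubated 1 h with test compound (0.125% DMSO vehicle), then mixed with an equal volume of 20 μM β1/β2 mca substrate or 40 μM Z-FNKL-amc. Buffer: 100 mM Tris pH 7.5, 50 μM E-64, 1 mM AEBSF, 2 μM pepstatin, 0.03% SDS. Triplicate wells at 24°C.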
# [3] = system: 20S proteasome β1 subunit of three Schistosoma species; experiment: Proteasome inhibition in three Schistosoma species, β1 substrate; assay type: biochemical, S. mansoni, S. haematobium, S. japonicum; details: 500 nM, single-step enriched 20S, across the three species
# Summary of the method: as §1
# [4] = system: 20S proteasome β2 subunit of three Schistosoma species; experiment: Proteasome inhibition in three Schistosoma species, β2 substrate; assay type: biochemical, S. mansoni, S. haematobium, S. japonicum
# Summary of the method: as §1
# Sm20S β5 subunit [5] = biological target: T1, Sm20S β5 subunit (Schistosoma mansoni, UniProt A0A5K4F079); experiment: Substrate hydrolysis by purified Sm20S, β5 substrates; assay type: biochemical
# T1 sequence (A0A5K4F079 63-264): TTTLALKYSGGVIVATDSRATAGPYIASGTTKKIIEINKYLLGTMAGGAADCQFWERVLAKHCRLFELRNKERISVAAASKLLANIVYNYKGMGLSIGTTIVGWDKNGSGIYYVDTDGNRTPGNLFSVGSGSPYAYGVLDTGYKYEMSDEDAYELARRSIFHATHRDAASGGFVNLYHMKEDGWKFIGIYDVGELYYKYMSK
# Summary of the method: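 Purified Sm20S (10 nM) was incubated with 2-fold serial dilutions of Ac-FNKL-amc or Suc-LLVY-amc. Hydrolysis was monitored at 24°C (ex/em 360/460 nm) and activity was compared as a function of substrate concentration. Technical triplicates.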
# Sj20S β1 = experiment: Proteasome inhibition in enriched extract, β1 substrate, S. japonicum; assay type: biochemical; details: 1 μM
# Summary of the method: as §1
# Sh20S β1 = experiment: Proteasome inhibition in enriched extract, β1 substrate, S. haematobium; assay type: biochemical; details: 1 μM
# Summary of the method: as §1
# Sm20S β1 [6] = experiment: Proteasome inhibition in enriched extract, β1 substrate, S. mansoni; assay type: biochemical; details: 1 μM
# Summary of the method: as §1
# Sm20S β1 [7] = experiment: Inhibition of Sm20S hydrolysis of mca-VDQMDGW-K; assay type: biochemical, Schistosoma mansoni
# Sm20S β1 subunit [8] = biological target: T2, Sm20S β1 subunit (Schistosoma mansoni, UniProt G4V926); experiment: Dose-response assay of purified Sm20S with Z-LLE-amc; assay type: biochemical
# T2 sequence (G4V926 26-225): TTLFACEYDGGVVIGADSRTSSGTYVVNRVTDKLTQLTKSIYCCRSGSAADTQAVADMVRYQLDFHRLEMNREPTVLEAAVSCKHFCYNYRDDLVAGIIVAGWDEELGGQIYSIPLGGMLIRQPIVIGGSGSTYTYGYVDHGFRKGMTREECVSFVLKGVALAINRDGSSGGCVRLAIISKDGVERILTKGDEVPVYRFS
# Summary of the method: (§2)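 Purified Sm20S was obtained from adult S. mansoni worms by ammonium sulfate precipitation, gel filtration and DEAE anion exchange. It was preincubated 15 min with test compound (20 μM to 9 nM, or 740 nM to 0.3 nM), then given 10 μM substrate: Suc-LLVY-amc (β5), Z-LLE-amc (β1) or Z-LRR-amc (β2). Maximum velocity over 8 sequential readings (RFU/sec) was normalized to 0.1% DMSO. Technical triplicates.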
# Sm20S β1 subunit [9] = biological target: T2, Sm20S β1 subunit; experiment: Inhibition of single-step enriched Sm20S, β1 substrate; assay type: biochemical
# Summary of the method: (§3)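 Sm20S was single-step enriched: worm lysate in Tris/E-64 pH 7.5, ammonium sulfate precipitation at 30 and 60% saturation, then 100 kDa concentration. Assay buffer contained pepstatin, E-64 and AEBSF. Substrates were mca-VDQMDGW-K(dnp)-NH2 (β1), mca-FnKRR-K(dnp)-NH2 (β2) and FNKL-amc (β5), tested across test compound concentrations. Reads were at ex/em 320/400 (mca) or 340/460 (amc). Technical triplicates.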
# Sm20S β5 subunit [10] = biological target: T1, Sm20S β5 subunit; experiment: Dose-response assay of purified Sm20S with Suc-LLVY-amc; assay type: biochemical; details: 500 nM inhibitor
# Summary of the method: as §2
# Sm20S β5 subunit [11] = biological target: T1, Sm20S β5 subunit; experiment: Inhibition of single-step enriched Sm20S, β5 substrate; assay type: biochemical
# Summary of the method: as §3
# [12] = system: 20S proteasome of three Schistosoma species; experiment: Cross-species inhibition profile of schistosome lysates; assay type: biochemical, S. mansoni, S. haematobium, S. japonicum; details: lysates pre-incubated with 500 nM
# Summary of the method: as §1
# Sm20S β2 subunit [13] = biological target: T3, Sm20S β2 subunit (Schistosoma mansoni, UniProt G4VSW3); experiment: Inhibition of single-step enriched Sm20S, β2 substrate; assay type: biochemical
# T3 sequence (G4VSW3 39-281): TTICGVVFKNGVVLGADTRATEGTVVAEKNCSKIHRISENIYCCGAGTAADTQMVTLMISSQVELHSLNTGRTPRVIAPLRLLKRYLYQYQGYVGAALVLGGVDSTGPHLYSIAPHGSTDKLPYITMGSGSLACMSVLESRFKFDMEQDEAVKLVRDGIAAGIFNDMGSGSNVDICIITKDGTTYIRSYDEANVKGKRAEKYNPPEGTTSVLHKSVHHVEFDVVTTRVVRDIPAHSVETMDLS
# T3 sequence (UPI0001A6248C 1-194 partner): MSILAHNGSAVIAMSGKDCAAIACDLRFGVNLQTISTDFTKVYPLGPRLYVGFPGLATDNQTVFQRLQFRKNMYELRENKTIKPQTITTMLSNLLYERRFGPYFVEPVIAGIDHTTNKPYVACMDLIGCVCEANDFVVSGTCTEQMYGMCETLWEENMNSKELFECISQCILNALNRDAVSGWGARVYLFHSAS
# Summary of the method: as §3
# Sm20S β2 subunit [14] = biological target: T3, Sm20S β2 subunit; experiment: Dose-response assay of purified Sm20S with Z-LRR-amc; assay type: biochemical; details: read-out: inhibition of β2 subunit activity
# Summary of the method: as §2
# Sm20S β2 = experiment: Sm20S pre-incubated with 10 μM inhibitor, assayed with mca-FnKRR-K; assay type: biochemical, Schistosoma mansoni; details: extended pre-incubation with 10 μM inhibitor
# Summary of the method: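 Sm20S was pre-incubated with test compound, then assayed with mca-FnKRR-K(dnp) and Z-LRR-amc. Fluorescence was read at 24°C: ex/em 320/400 nm (mca) and 360/460 nm (amc). Technical triplicates.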
# [15] = 500 nM, single-step enriched 20S, across the three species
compound,measurement,setting,value
mca-VDQMDGW-K(dnp)-NH2 (Mca-VDQMDGW-{K(dnp)-NH2}) [VDQMD*GW],cleavage efficiency relative to LLE-amc,Sm20S β1 [1],~ 2 fold
"C[C@@]12OC(=O)[C@]1([C@@H](O)[C@@H]1C=CCCC1)NC(=O)[C@@H]2CCCl [MZB, marizomib]",reduction of β5 activity,[2]; [15],complete inactivation
same,reduction of β1 activity,[3],61 to 34%
same,reduction of β2 activity,[4]; [15],66 to 48%
Ac-FNKL-amc,substrate concentration of maximal cleavage activity,Sm20S β5 subunit [5],25 µM
same,cleavage rate relative to Suc-LLVY-amc,Sm20S β5 subunit [5]; 25 μM substrate,~ four-fold
CCCCCC(=O)N[C@@H](Cc1c[nH]c2ccccc12)C(=O)N[C@@H](Cc1c[nH]c2ccccc12)C(=O)N[C@@H](Cc1ccccc1)C(=O)[C@@]1(C)CO1 [carmaphycin-17],reduction of Sj20S β1 activity,Sj20S β1,47%
same,inhibition of β5 subunits,"[2]; 1 μM, three species",complete inhibition
same,decrease of Sh20S β1 activity,Sh20S β1,20%
same,decrease of Sm20S β1 activity,Sm20S β1 [6],20%
same,inhibition of β2 subunits,"[4]; 1 μM, three species",~ 60%
"CC(C)C[C@H](NC(=O)[C@H](Cc1ccccc1)NC(=O)c1cnccn1)B(O)O [BTZ, bortezomib]",inhibition of mca-VDQMDGW-K(dnp) hydrolysis by Sm20S,Sm20S β1 [7],inhibited
same,inhibition of β1 subunit activity,"Sm20S β1 subunit [8]; 500 nM inhibitor, Z-LLE-amc",completely inactivated
same,IC50,Sm20S β1 subunit [9],49.84 ± 0.24 nM
same,inhibition of β5 subunit activity,Sm20S β5 subunit [10],completely inactivated
same,IC50,Sm20S β5 subunit [11],18 ± 2.05 nM
same,cross-species subunit inhibition profile,[12],preferentially inhibited β1 and β5
same,IC50 using the β2 substrate,"Sm20S β2 subunit [13]; single-step enriched Sm20S, β2 substrate",did not inhibit
same,inhibition at 0.5 µM,Sm20S β2 subunit [14],~35%
same,effect on Sm20S β2 activity,Sm20S β2,only partially inhibited
"CC(C)C[C@H](NC(=O)[C@H](CCc1ccccc1)NC(=O)CN1CCOCC1)C(=O)N[C@@H](Cc1ccccc1)C(=O)N[C@@H](CC(C)C)C(=O)[C@@]1(C)CO1 [CFZ, carfilzomib]",inhibition at 0.5 µM,Sm20S β1 subunit [8]; read-out: inhibition of β1 subunit activity,~40%
same,IC50 for the β1 subunit,"Sm20S β1 subunit [9]; single-step enriched Sm20S, β1 substrate",not inhibitory
same,inhibition of β5 subunit activity,Sm20S β5 subunit [10],completely inhibited
same,IC50,Sm20S β5 subunit [11],2.5 ± 0.51 nM
same,cross-species subunit inhibition profile,[12],inhibited β5 and β2 more than β1
same,IC50,Sm20S β2 subunit [13],288 ± 90 nM
same,inhibition at 0.5 µM,Sm20S β2 subunit [14],~40%
same,effect on Sm20S β2 activity,Sm20S β2,inactivated
